{
  "source": "ChEMBL document CHEMBL5576109",
  "about": "“Hydantoin derivative dimers as broad-spectrum antimicrobial agents against ESKAPE pathogens with enhanced killing rate and stability” (RSC Med Chem, 2024)",
  "key": {"[1]": {"system": "Staphylococcus aureus", "assay": "Induction of cytoplasmic membrane depolarization in Staphylococcus aureus ATCC 29213 assessed as increase in fluorescence intensity by DiSC3(5) staining based analysis", "assay_type": "functional, organism-based", "method_in_brief": "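Mid-log cells washed in 5 mM HEPES/5 mM glucose and resuspended at 10^6 CFU/mL in glucose/HEPES/100 mM KCl (1:1:1). DiSC3(5) added and fluorescence (Ex 622 / Em 670 nm) followed for 30 min at 37 °C until minimal. Compound then added and the fluorescence rise recorded.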"}, "[2]": {"system": "Escherichia coli", "assay": "Antibacterial activity against Escherichia coli ATCC 25922 assessed as inhibition of bacterial growth by measuring fold increase in MIC compound preincubated at 120 degree C for 1 hr followed by bacterial culture addition and measured after 16 to 18 hrs by TECAN SPARK microplate reader analysis", "assay_type": "functional", "details": "time 16-18 hrs"}, "[3]": {"system": "Staphylococcus aureus", "assay": "Induction of membrane disruption in Staphylococcus aureus ATCC 29213 assessed as increase in red fluorescence at 8 times of MIC for 6 hrs by Hoechst 33342 and propidium iodide staining based confocal microscopic analysis", "assay_type": "functional, organism-based"}, "[4]": {"system": "Escherichia coli", "assay": "Induction of membrane disruption in Escherichia coli ATCC 25922 assessed as increase in red fluorescence at 8 times of MIC for 6 hrs by Hoechst 33342 and propidium iodide staining based confocal microscopic analysis", "assay_type": "functional, organism-based"}, "[5]": {"system": "Staphylococcus aureus", "assay": "Antibacterial activity against Staphylococcus aureus ATCC 29213 assessed as inhibition of bacterial growth by measuring fold increase in MIC measured after 16 to 18 hrs in presence of KCl by TECAN SPARK microplate reader analysis", "assay_type": "functional", "details": "time 16-18 hrs", "method_in_brief": "(§1)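 Salt/serum stability. Exponential-phase bacteria incubated 16–18 h with compound in medium supplemented with 10 mM NaCl, 10 mM KCl, 10 mM MgCl2, 10% DMEM or 10% FBS. Stability judged from the change in MIC.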"}, "[6]": {"system": "Escherichia coli", "assay": "Bactericidal activity against Escherichia coli ATCC 25922 assessed as inhibition of bacterial growth at 1 to 4 times of MIC measured within 1 hr mins by time-kill kinetics assay relative to control", "assay_type": "functional", "method_in_brief": "(§2)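 Bacteria grown at 37 °C to mid-log phase and diluted to 1 × 10^6 CFU/mL. […] Mixtures diluted 10^2–10^4-fold and plated on TSB agar; colonies counted after 20 h at 37 °C.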"}, "[7]": {"system": "Staphylococcus aureus", "assay": "Induction of morphological changes in Staphylococcus aureus ATCC 29213 assessed as cell collapse at 8 time of MIC for 6 hrs by scanning electron microscopy", "assay_type": "functional, organism-based", "method_in_brief": "(§3)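 Mid-log cells exposed to compound for 6 h at 37 °C alongside untreated controls. Cells pelleted (3000 rpm, 15 min), washed four times in PBS, and fixed with 2.5% glutaraldehyde. Dehydrated through graded ethanol, critical-point dried and gold-coated, then imaged by SEM.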"}, "[8]": {"system": "Escherichia coli", "assay": "Antibacterial activity against Escherichia coli ATCC 25922 assessed as inhibition of bacterial growth by measuring fold increase in MIC measured after 16 to 18 hrs in presence of 10% DMEM by TECAN SPARK microplate reader analysis", "assay_type": "functional", "details": "time 16-18 hrs", "method_in_brief": "as §1"}, "[9]": {"system": "Escherichia coli", "assay": "Induction of ROS generation in Escherichia coli ATCC 25922 assessed as fold increase in fluorescence intensity at 0.5 MIC concentration incubated for 30 mins by DCFH-DA staining based analysis", "assay_type": "functional", "details": "0.5 h", "method_in_brief": "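Overnight 37 °C cultures washed three times and resuspended in PBS, diluted to OD600 0.1, and mixed with DCFH-DA (5 µM). Treated with a range of compound concentrations for 30 min at 37 °C in the dark. Fluorescence read at Ex 488 / Em 530 nm.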"}, "[10]": {"system": "Escherichia coli", "assay": "Antibacterial activity against Escherichia coli ATCC 25922 assessed as inhibition of bacterial growth by measuring fold increase in MIC measured after 16 to 18 hrs in presence of KCl by TECAN SPARK microplate reader analysis", "assay_type": "functional", "details": "time 16-18 hrs", "method_in_brief": "as §1"}, "[11]": {"system": "Escherichia coli", "assay": "Induction of morphological changes in Escherichia coli ATCC 25922 assessed as cell wrinkled at 8 time of MIC for 6 hrs by scanning electron microscopy", "assay_type": "functional, organism-based", "method_in_brief": "as §3"}, "[12]": {"system": "Staphylococcus aureus", "assay": "Antibacterial activity against Staphylococcus aureus ATCC 29213 assessed as inhibition of bacterial growth by measuring fold increase in MIC compound preincubated at 120 degree C for 1 hr followed by bacterial culture addition and measured after 16 to 18 hrs by TECAN SPARK microplate reader analysis", "assay_type": "functional", "details": "time 16-18 hrs"}, "[13]": {"system": "Staphylococcus aureus", "assay": "Bactericidal activity against Staphylococcus aureus ATCC 29213 assessed as reduction in colony forming units incubated for 15 to 120 mins by time-kill kinetics assay", "assay_type": "functional, organism-based", "details": "time 15-120 min", "method_in_brief": "as §2"}, "[14]": {"system": "Escherichia coli", "assay": "Antibacterial activity against Escherichia coli ATCC 25922 assessed as inhibition of bacterial growth by measuring fold increase in MIC measured after 16 to 18 hrs in presence of NaCl by TECAN SPARK microplate reader analysis", "assay_type": "functional", "details": "time 16-18 hrs", "method_in_brief": "as §1"}, "[15]": {"system": "Staphylococcus aureus", "assay": "Induction of morphological changes in Staphylococcus aureus ATCC 29213 assessed as cell shrinkage at 8 time of MIC for 6 hrs by scanning electron microscopy", "assay_type": "functional, organism-based", "method_in_brief": "as §3"}, "[16]": {"system": "Staphylococcus aureus", "assay": "Antibacterial activity against methicillin-resistant Staphylococcus aureus ATCC 43300 assessed as reduction bacterial growth after 16 hrs by TECAN SPARK microplate reader analysis", "assay_type": "functional", "method_in_brief": "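Broth microdilution in TSB: single colony grown overnight at 37 °C, diluted 100-fold and grown to mid-log phase. 2-fold serial compound dilutions mixed 1:1 with bacteria at 1 × 10^6 CFU/mL, incubated 16 h at 37 °C, absorbance read at 600 nm. MIC taken as lowest concentration giving complete growth inhibition.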"}, "[17]": {"system": "Staphylococcus aureus", "assay": "Antibacterial activity against Staphylococcus aureus ATCC 29213 assessed as inhibition of bacterial growth by measuring fold increase in MIC measured after 16 to 18 hrs in presence of NaCl by TECAN SPARK microplate reader analysis", "assay_type": "functional", "details": "time 16-18 hrs", "method_in_brief": "as §1"}, "[18]": {"system": "Escherichia coli", "assay": "Induction of morphological changes in Escherichia coli ATCC 25922 assessed as cell collapse at 8 time of MIC for 6 hrs by scanning electron microscopy", "assay_type": "functional, organism-based", "method_in_brief": "as §3"}, "[19]": {"system": "Staphylococcus aureus", "assay": "Bactericidal activity against Staphylococcus aureus ATCC 29213 assessed as inhibition of bacterial growth at 1 to 4 times of MIC measured within 1 hr mins by time-kill kinetics assay relative to control", "assay_type": "functional", "method_in_brief": "as §2"}, "[20]": {"system": "Staphylococcus aureus", "assay": "Antibacterial activity against Staphylococcus aureus ATCC 29213 assessed as reduction bacterial growth after 16 hrs by TECAN SPARK microplate reader analysis", "assay_type": "functional", "method_in_brief": "(§4)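 Single colony grown overnight in 4 mL TSB at 37 °C, diluted 100-fold and grown to mid-log phase. Compounds 2-fold serially diluted in TSB and mixed 1:1 with bacteria in TSB (1 × 10^6 CFU/mL). Incubated 16 h at 37 °C, then A600 read. MIC taken as the lowest concentration giving complete growth inhibition.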"}, "[21]": {"system": "Staphylococcus aureus", "assay": "Induction of morphological changes in Staphylococcus aureus ATCC 29213 assessed as cell wrinkled at 8 time of MIC for 6 hrs by scanning electron microscopy", "assay_type": "functional, organism-based", "method_in_brief": "as §3"}, "[22]": {"system": "Escherichia coli", "assay": "Antibacterial activity against Escherichia coli ATCC 25922 assessed as inhibition of bacterial growth by measuring fold increase in MIC compound preincubated at 40 degree C for 1 hr followed by bacterial culture addition and measured after 16 to 18 hrs by TECAN SPARK microplate reader analysis", "assay_type": "functional", "details": "time 16-18 hrs"}, "[23]": {"system": "Bacillus subtilis", "assay": "Antibacterial activity against Bacillus subtilis ATCC 6633 assessed as reduction bacterial growth after 16 hrs by TECAN SPARK microplate reader analysis", "assay_type": "functional", "method_in_brief": "as §4"}},
  "note": "Activity calls are given as the source filed them. The calls are words filed in the database; no cut-off is given here.",
  "data": [
    {"smiles": "CCCCCCN1C(=O)[C@H](CCCCNC(=N)N)N(Cc2ccc(-c3ccc(CN4C(=O)N(CCCCCC)C(=O)[C@@H]4CCCCNC(=N)N)cc3)cc2)C1=O", "values": [
      {"measurement": "Activity", "setting": "[1]", "value": "Dose-Dependent Effect"},
      {"measurement": "fold change (FC)", "setting": "[2]", "value": 1},
      {"measurement": "Activity", "setting": "[3]", "value": "Active"},
      {"measurement": "Activity", "setting": "[4]", "value": "Active"},
      {"measurement": "fold change (FC)", "setting": "[5]", "value": 1},
      {"measurement": "inhibition (INH)", "setting": "[6]", "value": 100, "unit": "%"},
      {"measurement": "Activity", "setting": "[7]", "value": "Active"},
      {"measurement": "fold change (FC)", "setting": "[8]", "value": 1},
      {"measurement": "fold change (FC)", "setting": "[9]", "value": "~2"},
      {"measurement": "fold change (FC)", "setting": "[10]", "value": 1},
      {"measurement": "Activity", "setting": "[11]", "value": "Active"},
      {"measurement": "fold change (FC)", "setting": "[12]", "value": 1},
      {"measurement": "Activity", "setting": "[13]", "value": "Dose-Dependent Effect"},
      {"measurement": "fold change (FC)", "setting": "[14]", "value": 1},
      {"measurement": "Activity", "setting": "[15]", "value": "Active"},
      {"measurement": "MIC", "setting": "[16]", "value": 7.81, "unit": "µg/mL"},
      {"measurement": "fold change (FC)", "setting": "[17]", "value": 1},
      {"measurement": "Activity", "setting": "[18]", "value": "Active"},
      {"measurement": "inhibition (INH)", "setting": "[19]", "value": 100, "unit": "%"},
      {"measurement": "MIC", "setting": "[20]", "value": 1.95, "unit": "µg/mL"},
      {"measurement": "Activity", "setting": "[21]", "value": "Active"},
      {"measurement": "fold change (FC)", "setting": "[22]", "value": 1},
      {"measurement": "MIC", "setting": "[23]", "value": 1.95, "unit": "µg/mL"}
    ]}
  ]
}
